In the RNAGym collection of RNA variant scans (doi:10.1002/anie.201605470):

B1: Osa-1-4 twister ribozyme (parent)
chain: CCGCCUAACACUGCCAAUGCCGGUCCCAAGCCCGGAUAAAAGUGGAGGGGGCGG

Variants of: B1
Test: self-cleavage, relative activity (ratio to wild type); higher = more cleavage; co-transcriptional
Summary of the method: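 A DNA template for a 54-nucleotide Oryza sativa twister ribozyme was synthesised with 97 % wild-type base and 1 % of each other base at the 48 positions downstream of the cleavage site. It was transcribed in vitro for 2 h at 37 °C, allowing co-transcriptional self-cleavage, then reverse-transcribed with a template-switching oligonucleotide, PCR-amplified and deep-sequenced. Cleavage status was scored from reads with or without upstream sequence. Relative activity is fraction cleaved normalised to wild type.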

CCGCCUAACACUGCCAAUGCCGGUCCCAAGCCCGGAUAAAAUGGGAGGGGGCGG [G42U U43G] and CCGCCUAACACUGCCAAUGCCGGUCCCAAGCCCGGAUAAAAUCGGAGGGGGCGG [G42U U43C] are the same in self-cleavage: 0.09 for the first, 0.09 for the second.

First: CCGCCUAACACUGCCAAUGCCGGUCCCAAGCCCGGAUAAAAUAGGAGGGGGCGG [G42U U43A]
Second: CCGCCUAACACUGCCAAUGCCGGUCCCAAGCCCGGAUAAAAUUAGAGGGGGCGG [G42U G44A]
The self-cleavage of the first is lower: 0.08 for the first, 0.35 for the second.

First: CCGCCUAACACUGCCAAUGCCGGUCCCAAGCCCGGAUAAAAUUUGAGGGGGCGG [G42U G44U]
Second: CCGCCUAACACUGCCAAUGCCGGUCCCAAGCCCGGAUAAAAUUCGAGGGGGCGG [G42U G44C]
The self-cleavage of the first is lower: 0.15 for the first, 0.26 for the second.

Compared with CCGCCUAACACUGCCAAUGCCGGACCCAAGCCCGGAUAAAAUUGGAGGGGGCGG [G42U U24A], CCGCCUAACACUGCCAAUGCCGGGCCCAAGCCCGGAUAAAAUUGGAGGGGGCGG [G42U U24G] is lower in self-cleavage: 0.03 for the first, 0.02 for the second.

First: CCGCCUAACACUGCCAAUGCCGGCCCCAAGCCCGGAUAAAAUUGGAGGGGGCGG [G42U U24C]
Second: CCGCCUAACACUGCCAAUGCCGGUCCCAAGCCCGGAUAAAAUUGGAGGGGGCGU [G42U G54U]
The self-cleavage of the first is lower: 0.03 for the first, 0.37 for the second.

Going from CCGCCUAACACUGCCAAUGCCGGUCCCAAGCCCGGAUAAAAUUGGAGGGGGCGA [G42U G54A] to CCGCCUAACACUGCCAAUGCCGGUCCCAAGCCCGGAUAAAAUUGGAGGGGGCGC [G42U G54C], the self-cleavage rises from 0.14 to 0.15.

CCGCCUAACACUGCCAAUGCCGGUCCCAAGCCCGGAUAAAAUUGGAGGAGGCGG [G42U G49A] and CCGCCUAACACUGCCAAUGCCGGUCCCAAGCCCGGAUAAAAUUGGAGGUGGCGG [G42U G49U] are the same in self-cleavage: 0.04 for the first, 0.04 for the second.

Going from CCGCCUAACACUGCCAAUGCCGGUCCCAAGCCCGGAUAAAAUUGGAGGCGGCGG [G42U G49C] to CCGCCUAACACUGCCAAUGCCGGUCCCAAGCCCGGAUAAAAUUGGAGGGGUCGG [G42U G51U], the self-cleavage rises from 0.03 to 0.07.

Going from CCGCCUAACACUGCCAAUGCCGGUCCCAAGCCCGGAUAAAAUUGGAGGGGCCGG [G42U G51C] to CCGCCUAACACUGCCAAUGCCGGUCCCAAGCCCGGAUAAAAUUGGAGGGGACGG [G42U G51A], the self-cleavage rises from 0.04 to 0.1.

First: CCGCCUAACACUGCCAAUGCCGGUCCCAAGCCCGGACAAAAUUGGAGGGGGCGG [G42U U37C]
Second: CCGCCUAACACUGCCAAUGCCGGUCCCAAGCCCGGAAAAAAUUGGAGGGGGCGG [G42U U37A]
The self-cleavage of the first is higher: 0.11 for the first, 0.09 for the second.

Going from CCGCCUAACACUGCCAAUGCCGGUCCCAAGCCCGGAGAAAAUUGGAGGGGGCGG [G42U U37G] to CCGCCUAACACUGCCAAUGCCGGUCCCAAGCCCGGAGAAAAGUAGAGGGGGCGG [G44A U37G], the self-cleavage rises from 0.15 to 1.

First: CCGCCUAACACUGCCAAUGCCGGUCCCAAGCCCGGAAAAAAGUAGAGGGGGCGG [G44A U37A]
Second: CCGCCUAACACUGCCAAUGCCGGUCCCAAGCCCGGACAAAAGUAGAGGGGGCGG [G44A U37C]
The self-cleavage of the first is lower: 0.7 for the first, 1.01 for the second.

Going from CCGCCUAACACUGCCAAUGCCGGUCCCAAGCCCGGAUAAAAUUGGAGGGGGCUG [G42U G53U] to CCGCCUAACACUGCCAAUGCCGGUCCCAAGCCCGGAUAAAAUUGGAGGGGGCCG [G42U G53C], the self-cleavage falls from 0.08 to 0.05.

Compared with CCGCCUAACACUGCCAAUGCCGGUCCCAAGCCCGGAUAAAAUUGGAGGGGGCAG [G42U G53A], CCGCCUAACACUGCCAAUGCCGGUCCCAAGCCCGGAUAAAAGUAGAGGGUGCGG [G44A G50U] is higher in self-cleavage: 0.1 for the first, 0.97 for the second.

Compared with CCGCCUAACACUGCCAAUGCCGGUCCCAAGCCCGGAUAAAAGUAGAGGGAGCGG [G44A G50A], CCGCCUAACACUGCCAAUGCCGGUCCCAAGCCCGGAUAAAAGUAGAGGGCGCGG [G44A G50C] is higher in self-cleavage: 0.71 for the first, 0.91 for the second.

Going from CCGCCUAACACUGCCAAAGCCGGUCCCAAGCCCGGAUAAAAUUGGAGGGGGCGG [G42U U18A] to CCGCCUAACACUGCCAAGGCCGGUCCCAAGCCCGGAUAAAAUUGGAGGGGGCGG [G42U U18G], the self-cleavage falls from 0.29 to 0.28.

First: CCGCCUAACACUGCCAACGCCGGUCCCAAGCCCGGAUAAAAUUGGAGGGGGCGG [G42U U18C]
Second: CCGCCUAACACUGCCAAUGCCGGUCCCAAGCCCGGAUAAAAGUAGAGAGGGCGG [G44A G48A]
The self-cleavage of the first is higher: 0.23 for the first, 0.07 for the second.

CCGCCUAACACUGCCAAUGCCGGUCCCAAGCCCGGAUAAAAGUAGAGCGGGCGG [G44A G48C] and CCGCCUAACACUGCCAAUGCCGGUCCCAAGCCCGGAUAAAAGUAGAGUGGGCGG [G44A G48U] are the same in self-cleavage: 0.06 for the first, 0.06 for the second.

Going from CCGCCUAACACUGCCAAUGCCGGUCCCAAGCCCGGAUAAAAUUGGAAGGGGCGG [G42U G47A] to CCGCCUAACACUGCCAAUGCCGGUCCCAAGCCCGGAUAAAAUUGGAUGGGGCGG [G42U G47U], the self-cleavage falls from 0.05 to 0.03.

Compared with CCGCCUAACACUGCCAAUGCCGGUCCCAAGCCCGGAUAAAAUUGGACGGGGCGG [G42U G47C], CCGCCUAACACUGCCAAUGCCGGUCCCAAGCCCGGAUAAAAUUGGAGCGGGCGG [G42U G48C] is higher in self-cleavage: 0.02 for the first, 0.03 for the second.

CCGCCUAACACUGCCAAUGCCGGUCCCAAGCCCGGAUAAAAUUGGAGUGGGCGG [G42U G48U] and CCGCCUAACACUGCCAAUGCCGGUCCCAAGCCCGGAUAAAAUUGGAGAGGGCGG [G42U G48A] are the same in self-cleavage: 0.03 for the first, 0.03 for the second.

First: CCGCCUAACACUGCCAACGCCGGUCCCAAGCCCGGAUAAAAGUAGAGGGGGCGG [G44A U18C]
Second: CCGCCUAACACUGCCAAGGCCGGUCCCAAGCCCGGAUAAAAGUAGAGGGGGCGG [G44A U18G]
The self-cleavage of the first is higher: 0.83 for the first, 0.63 for the second.

Going from CCGCCUAACACUGCCAAAGCCGGUCCCAAGCCCGGAUAAAAGUAGAGGGGGCGG [G44A U18A] to CCGCCUAACACUGCCAAUGCCGGUCCCAAGCCCGGAUAAAAGUAGAGGGGGCGG [G44A], the self-cleavage rises from 0.84 to 0.97.

Compared with CCGCCUAACACUGCCAAUGCCGGUCCCAAGCCCGGAUAAAAUUGGAGGGGGCGG [G42U], CCGCCUAACACCGCCAAUGCCGGUCCCAAGCCCGGAUAAAAUUGGAGGGGGCGG [G42U U12C] is lower in self-cleavage: 0.14 for the first, 0.05 for the second.
